The record followed here is ChEMBL document CHEMBL1914425, “Amine-alkyl derivatives of hydantoin: new tool to combat resistant bacteria” (2011).

The test system of test [1] is Klebsiella aerogenes. The test can be described thus: Antibacterial activity against Enterobacter aerogenes ATCC 13048 after 18 hrs by two fold serial dilution method. Type of test: functional. Particulars: ATCC 13048, 18 h.
For test [2], the system named is Klebsiella aerogenes. The test is described as follows: Antibacterial activity against AcrAB-TolC-over producing Enterobacter aerogenes CM-64 after 18 hrs by two fold serial dilution method. Type of test: functional. Particulars: CM-64, 18 h.
The subject of test [3] is Klebsiella aerogenes. The test can be described thus: Inhibition of AcrAB-TolC efflux pump in Enterobacter aerogenes CM-64 assessed as effect on nalidixic acid MIC at 62.5 uM relative to control.
Test [4] has as its system Klebsiella aerogenes. The test is described as follows: Inhibition of AcrAB-TolC efflux pump in Enterobacter aerogenes ATCC 13048 assessed as effect on nalidixic acid MIC at 62.5 uM relative to control.
The subject of test [5] is Klebsiella aerogenes. The test can be described thus: Inhibition of AcrAB-TolC efflux pump in Enterobacter aerogenes ATCC 13048 assessed as effect on nalidixic acid MIC at 100 uM relative to control. A digest of the protocol: (§1)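 Nalidixic acid MIC (two-fold serial dilutions, about 10^6 cells/mL Mueller-Hinton broth, 18 h, 37 C) determined with a fixed sub-inhibitory level of compound present during incubation. Activity gain A = nalidixic acid MIC without compound divided by MIC with compound. PAbN at 0.050 mM served as reference inhibitor.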

Test [6] deals with Klebsiella aerogenes. The test is described as follows: Inhibition of AcrAB-TolC efflux pump in Enterobacter aerogenes CM-64 assessed as fold decrease in nalidixic acid MIC at 62.5 uM relative to control. Summed up:
as §1

The test system of test [7] is Klebsiella aerogenes. The test can be described thus: Inhibition of AcrAB-TolC efflux pump in Enterobacter aerogenes ATCC 13048 assessed as fold decrease in nalidixic acid MIC at 62.5 uM relative to control. A digest of the protocol: as §1
For test [8], the system named is Klebsiella aerogenes. The test is described as follows: Inhibition of AcrAB-TolC efflux pump in Enterobacter aerogenes CM-64 assessed as fold decrease in nalidixic acid MIC at 100 uM relative to control. Summed up:
as §1

In test [9] the test system is Klebsiella aerogenes. The test is described as follows: Inhibition of AcrAB-TolC efflux pump in Enterobacter aerogenes CM-64 assessed as fold decrease in nalidixic acid MIC at 333 uM relative to control. A digest of the protocol:
as §1

Values after ≈ are worked out from the molar mass of the structure shown. Active and inactive are the calls of the source. No cut-off for these calls is given here.

As a reminder, the MIC is the least concentration at which growth counts as inhibited. Consider `NCCCCN1C(=O)N(CC(=O)O)C(=O)C1(c1ccccc1)c1ccccc1`, for which the MIC against Klebsiella aerogenes [1] and in the test on Klebsiella aerogenes [2] was 1250 µM (≈ 477 µg/mL) throughout. Also, the inhibition result with Klebsiella aerogenes [3] and in the test on Klebsiella aerogenes [4] was “inactive” each time.
`COC(=O)CN1C(=O)N(CC(O)CNC(C)C)C(c2ccccc2)(c2ccccc2)C1=O` (configuration not stated): the MIC against Klebsiella aerogenes [1] and in the test with Klebsiella aerogenes [2] was 125 µM (≈ 54.9 µg/mL) in each case. The inhibition entry with Klebsiella aerogenes [3] and in the test with Klebsiella aerogenes [4] was “inactive” each time.
`COC(=O)CN1C(=O)N(CCCCCCCCN2CCNCC2)C(c2ccccc2)(c2ccccc2)C1=O`: the MIC with Klebsiella aerogenes [1] and in the test with Klebsiella aerogenes [2] was 1250 µM (≈ 651 µg/mL) each time. Further, the inhibition entry in the test on Klebsiella aerogenes [3] and in the test on Klebsiella aerogenes [4] was “inactive” each time.
With `CCOC(=O)N1CCN(CCCCCN2C(=O)N(CC(=O)OC)C(=O)C2(c2ccccc2)c2ccccc2)CC1`, the minimum inhibitory concentration (MIC) in the test on Klebsiella aerogenes [1] and against Klebsiella aerogenes [2] was 1250 µM (≈ 688 µg/mL) throughout. The inhibition result in the test with Klebsiella aerogenes [3] and with Klebsiella aerogenes [4] was “inactive” in each case.
Regarding `COC(=O)CN1C(=O)N(CCCN2CCN(c3ccccc3)CC2)C(c2ccccc2)(c2ccccc2)C1=O`, the MIC in the test on Klebsiella aerogenes [1] and against Klebsiella aerogenes [2] was more than 500 µM each time. The inhibition entry with Klebsiella aerogenes [5] is “inactive”.
As for `COc1ccccc1N1CCN(CC(O)CN2C(=O)N(CC(=O)O)C(=O)C2(c2ccccc2)c2ccccc2)CC1` (configuration not stated), the MIC is 125 µM (≈ 69.8 µg/mL) in the test on Klebsiella aerogenes [1] and 250 µM (≈ 140 µg/mL) in the test on Klebsiella aerogenes [2]. Moreover, the fold change (FC) stood at 4 in the test on Klebsiella aerogenes [6] and 2 in the test on Klebsiella aerogenes [7].
With `O=C(O)CN1C(=O)N(CCCCCCN2CCCN3CCCN=C23)C(c2ccccc2)(c2ccccc2)C1=O`, the MIC against Klebsiella aerogenes [1] and against Klebsiella aerogenes [2] was 1250 µM (≈ 665 µg/mL) throughout. For the same compound, the inhibition entry in the test with Klebsiella aerogenes [3] and with Klebsiella aerogenes [4] was “inactive” each time.
With `CCOC(=O)N1CCN(CCCCN2C(=O)N(CC(=O)O)C(=O)C2(c2ccccc2)c2ccccc2)CC1`, the MIC with Klebsiella aerogenes [1] and in the test with Klebsiella aerogenes [2] was 1250 µM (≈ 653 µg/mL) throughout. Further, the inhibition result in the test with Klebsiella aerogenes [3] and in the test on Klebsiella aerogenes [4] was “inactive” in each case.
For the compound `O=C1NC(=O)C(c2ccccc2)(c2ccccc2)N1CCCCN1CCN(c2ccccc2)CC1`, the MIC with Klebsiella aerogenes [1] and against Klebsiella aerogenes [2] was more than 500 µM in each case. Besides, in the test on Klebsiella aerogenes [5], the inhibition entry was “inactive”.
On to `O=C(O)CN1C(=O)N(CCCN2CCCN3CCCN=C32)C(c2ccccc2)(c2ccccc2)C1=O`, for which the minimal inhibitory concentration (MIC) in the test on Klebsiella aerogenes [1] and against Klebsiella aerogenes [2] was 1250 µM (≈ 612 µg/mL) throughout. The inhibition result in the test with Klebsiella aerogenes [3] and in the test on Klebsiella aerogenes [4] was “inactive” in each case.
Take `COC(=O)CN1C(=O)N(CC(CN2CCN(c3ccccc3)CC2)OC(C)=O)C(c2ccccc2)(c2ccccc2)C1=O` (configuration not stated): the MIC with Klebsiella aerogenes [1] and against Klebsiella aerogenes [2] was 250 µM (≈ 146 µg/mL) throughout.
With `COC(=O)CN1C(=O)N(CCCCN2CCN(c3ccccc3)CC2)C(c2ccccc2)(c2ccccc2)C1=O`, the fold change (FC) in the test with Klebsiella aerogenes [8] amounted to 4. Moreover, the minimal inhibitory concentration (MIC) against Klebsiella aerogenes [1] and in the test on Klebsiella aerogenes [2] was more than 500 µM throughout. Moreover, the inhibition entry in the test with Klebsiella aerogenes [5] was “inactive”.
With `O=C(O)CN1C(=O)N(CCCCCN2CCCN3CCCN=C23)C(c2ccccc2)(c2ccccc2)C1=O`, the MIC against Klebsiella aerogenes [1] and against Klebsiella aerogenes [2] was 1250 µM (≈ 647 µg/mL) in each case. In addition, the inhibition result with Klebsiella aerogenes [3] and with Klebsiella aerogenes [4] was “inactive” each time.
`CN1C(=O)N(CC(O)CN2CCN(c3ccccc3)CC2)C(c2ccccc2)(c2ccccc2)C1=O` (configuration not stated): the MIC with Klebsiella aerogenes [1] and against Klebsiella aerogenes [2] was more than 500 µM each time. For the same compound, the inhibition entry in the test with Klebsiella aerogenes [5] was “inactive”.
For the compound `COc1ccccc1N1CCN(CCCN2C(=O)N(C)C(=O)C2(c2ccccc2)c2ccccc2)CC1`, the MIC with Klebsiella aerogenes [1] and against Klebsiella aerogenes [2] was more than 500 µM each time. The inhibition result with Klebsiella aerogenes [5] was “inactive”.
`O=C(O)CN1C(=O)N(CCCCN2CCCN3CCCN=C23)C(c2ccccc2)(c2ccccc2)C1=O`: the MIC in the test with Klebsiella aerogenes [1] and against Klebsiella aerogenes [2] was 1250 µM (≈ 630 µg/mL) in each case. Also, the inhibition result in the test with Klebsiella aerogenes [3] and in the test on Klebsiella aerogenes [4] was “inactive” in each case.
Turning to `CCOC(=O)N1CCN(CCCCCCN2C(=O)N(CC(=O)OC)C(=O)C2(c2ccccc2)c2ccccc2)CC1`, the minimal inhibitory concentration (MIC) against Klebsiella aerogenes [1] and in the test with Klebsiella aerogenes [2] was 1250 µM (≈ 706 µg/mL) throughout. Besides, the inhibition result in the test with Klebsiella aerogenes [3] and in the test on Klebsiella aerogenes [4] was “inactive” each time.
For `NCCCCCCN1C(=O)N(CC(=O)O)C(=O)C1(c1ccccc1)c1ccccc1`, the MIC against Klebsiella aerogenes [1] and against Klebsiella aerogenes [2] was 1250 µM (≈ 512 µg/mL) each time. The inhibition result in the test with Klebsiella aerogenes [3] and in the test on Klebsiella aerogenes [4] was “inactive” in each case.
Turning to `CCOC(=O)N1CCN(CCCCCCCCN2C(=O)N(CC(=O)OC)C(=O)C2(c2ccccc2)c2ccccc2)CC1`, the minimal inhibitory concentration (MIC) against Klebsiella aerogenes [1] and against Klebsiella aerogenes [2] was 1250 µM (≈ 741 µg/mL) each time. In addition, the inhibition result in the test on Klebsiella aerogenes [3] and with Klebsiella aerogenes [4] was “inactive” in each case.
Consider `COc1ccccc1N1CCN(CCCCN2C(=O)N(CC(=O)O)C(=O)C2(c2ccccc2)c2ccccc2)CC1`, for which the minimum inhibitory concentration (MIC) with Klebsiella aerogenes [1] was found to be 62.5 µM (≈ 34.8 µg/mL); in the test with Klebsiella aerogenes [2] it was 250 µM (≈ 139 µg/mL). Moreover, the fold change (FC) in the test on Klebsiella aerogenes [6] was 4; with Klebsiella aerogenes [7], 2.
As to `COC(=O)CN1C(=O)N(CC(O)CN2CCN(c3ccccc3)CC2)C(c2ccccc2)(c2ccccc2)C1=O` (configuration not stated), the MIC with Klebsiella aerogenes [1] and with Klebsiella aerogenes [2] was 5000 µM (≈ 2710 µg/mL) each time. In addition, the fold change (FC) with Klebsiella aerogenes [9] came to 4.
For the compound `CN1C(=O)N(CCCCCN2CCN(c3ccccc3)CC2)C(c2ccccc2)(c2ccccc2)C1=O`, in the test with Klebsiella aerogenes [8], the fold change (FC) turned out to be 4. Also, the minimal inhibitory concentration (MIC) in the test on Klebsiella aerogenes [1] and against Klebsiella aerogenes [2] was more than 500 µM each time. The inhibition entry in the test with Klebsiella aerogenes [5] was “inactive”.
As for `CCOC(=O)N1CCN(CCCCN2C(=O)N(CC(=O)OC)C(=O)C2(c2ccccc2)c2ccccc2)CC1`, the MIC in the test with Klebsiella aerogenes [1] and against Klebsiella aerogenes [2] was 1250 µM (≈ 671 µg/mL) throughout. Besides, the inhibition entry in the test on Klebsiella aerogenes [3] and with Klebsiella aerogenes [4] was “inactive” throughout.
For `CC(=O)OC(CN1CCN(c2ccccc2)CC1)CN1C(=O)N(C)C(=O)C1(c1ccccc1)c1ccccc1` (configuration not stated), the minimum inhibitory concentration (MIC) in the test on Klebsiella aerogenes [1] and with Klebsiella aerogenes [2] was more than 500 µM throughout. The inhibition entry in the test on Klebsiella aerogenes [5] is “inactive”.
For `NCCCN1C(=O)N(CC(=O)O)C(=O)C1(c1ccccc1)c1ccccc1`, the MIC against Klebsiella aerogenes [1] and against Klebsiella aerogenes [2] was 1250 µM (≈ 459 µg/mL) each time. For the same compound, the inhibition result in the test on Klebsiella aerogenes [3] and in the test with Klebsiella aerogenes [4] was “inactive” each time.
